# Shown are actives, neighbours in structure and some others; about 1.4% of the full set was active somewhere.
# Tn6 DDE FP = inhibitors of Tn6 peptide binding to fibrin DD(E), primary screen, biochemical, fluorescence polarization, human fibrin, Tn6 probe; Fibrinogen beta chain (Homo sapiens), P02675; inhibition, % at 8.3 µM; hit rate 0.21% among 370,000; Fibrin DD(E) TRITC-Tn6 fluorescence polarization displacement;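 active means inhibition above a per-campaign cutoff: mean of compounds within control limits plus 3 SD, cut at about 15% in these data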;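 further: 0% = median of all compound wells on the plate and 100% = blocking peptide control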
# DNA FID counter = compounds displacing fluorescent DNA intercalator, primary screen, artefact control for HCV NS3 helicase inhibitor project, biochemical, FID fluorescence; DNA fluorescent intercalator displacement; inhibition, % at 7.9 µM; AID 1845, 2009; hit rate 0.17% among 290,000; in the data active means inhibition above about 37%;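 further: 0% = vehicle and 100% = reference compound; higher means more ethidium bromide displaced from hairpin DNA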
# Tn7 DDE FP = inhibitors of Tn7 peptide binding to fibrin DD(E), primary screen, biochemical, fluorescence polarization, human fibrin, Tn7 probe | hit rate 0.13% among 370,000 | FP displacement of FITC-Tn7 peptide from fibrin DD(E); 0% = median of compound wells per plate | Fibrinogen beta chain (Homo sapiens), P02675 | inhibition, % at 8.3 µM;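 active means inhibition above the mean of compounds falling within the control limits plus 3 SD of them, cut at about 14% in these data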;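 further: 0% = plate median of compound wells and 100% = 10 µM Aha-Tn7 peptide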
#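 Also added: labelled Tn7 tracer, 0.1 µM; Assay system: human fibrin DD(E) protein; Amount: 2 µM fibrin DD(E); Schedule: 10 min compound pre-incubation, 3 h probe incubation at room temperature; Repeats: one replicate per compound; Read-out basis: percent inhibition; Measured by: fluorescence polarization of the labelled Tn7 tracer.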
# PLCb3 inh = human PLC-beta3 inhibitors, primary screen, biochemical, fluorescence | Purified PLC-beta3, fluorogenic substrate | AID 720704, 2013 | inhibition, % at 12.2 µM | hit rate 0.18% among 370,000; in the data active means inhibition above about 11%;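 further: 0% = median of compound wells on plate and 100% = full blocker control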
# Target sequence (Q01970 whole entry, looked up): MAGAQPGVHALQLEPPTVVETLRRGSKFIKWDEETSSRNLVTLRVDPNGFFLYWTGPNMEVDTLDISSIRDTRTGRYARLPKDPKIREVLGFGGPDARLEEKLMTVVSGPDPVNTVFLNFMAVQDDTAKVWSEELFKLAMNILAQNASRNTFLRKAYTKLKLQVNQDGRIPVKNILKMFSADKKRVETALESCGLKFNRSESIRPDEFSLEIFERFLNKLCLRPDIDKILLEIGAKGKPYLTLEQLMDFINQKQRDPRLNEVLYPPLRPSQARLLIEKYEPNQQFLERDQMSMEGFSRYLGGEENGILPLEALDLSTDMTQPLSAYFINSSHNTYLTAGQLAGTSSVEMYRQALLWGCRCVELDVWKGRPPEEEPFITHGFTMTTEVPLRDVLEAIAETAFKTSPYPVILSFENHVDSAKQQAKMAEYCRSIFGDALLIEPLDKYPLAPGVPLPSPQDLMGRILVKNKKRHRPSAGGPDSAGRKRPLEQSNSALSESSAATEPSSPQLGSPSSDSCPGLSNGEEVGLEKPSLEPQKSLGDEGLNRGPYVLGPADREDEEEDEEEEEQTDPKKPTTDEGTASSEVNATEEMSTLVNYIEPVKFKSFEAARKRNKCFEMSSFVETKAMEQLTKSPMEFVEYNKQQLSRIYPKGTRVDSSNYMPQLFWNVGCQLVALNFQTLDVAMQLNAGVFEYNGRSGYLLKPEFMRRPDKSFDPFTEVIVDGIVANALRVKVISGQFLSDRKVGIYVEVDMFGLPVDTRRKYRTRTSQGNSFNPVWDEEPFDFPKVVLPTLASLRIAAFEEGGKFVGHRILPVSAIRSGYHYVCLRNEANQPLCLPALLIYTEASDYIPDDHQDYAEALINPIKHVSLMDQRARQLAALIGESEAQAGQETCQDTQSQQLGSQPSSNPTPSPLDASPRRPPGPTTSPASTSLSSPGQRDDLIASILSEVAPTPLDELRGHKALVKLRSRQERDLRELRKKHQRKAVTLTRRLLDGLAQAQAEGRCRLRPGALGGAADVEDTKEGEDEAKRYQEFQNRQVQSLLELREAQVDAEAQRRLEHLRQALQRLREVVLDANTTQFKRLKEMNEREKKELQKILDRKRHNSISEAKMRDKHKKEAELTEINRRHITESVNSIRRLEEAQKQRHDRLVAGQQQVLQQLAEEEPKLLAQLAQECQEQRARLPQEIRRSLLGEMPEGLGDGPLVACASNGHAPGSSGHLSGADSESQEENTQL
# PLC-gamma1 inh = PLC-gamma1 enzyme inhibitors, primary screen, biochemical, fluorescence, purified enzyme | fluorogenic substrate | hit rate 0.84% among 370,000 | AID 720700, 2013 | inhibition, % at 12.2 µM | 1-phosphatidylinositol 4,5-bisphosphate phosphodiesterase gamma-1 (Homo sapiens), P19174
# PLCg1 ctr = PLC-gamma1 enzyme inhibitors, counter-screen for PLC-beta3 inhibitor project, biochemical, fluorescence; shares compounds with PLC-gamma1 inh; purified PLC-gamma1, fluorogenic substrate; inhibition, % at 12.3 µM; hit rate 3.1% among 3,300; AID 743258, 2014
# PLCbeta3 conf = PLC-beta3 inhibitor confirmation, biochemical, fluorescence, purified enzyme. shares compounds with PLC-gamma1 inh. fluorogenic substrate fluorescence. inhibition, % at 12.3 µM. hit rate 1% among 3,300. AID 743261, 2014; in the data active means inhibition above about 11%
# The depositor's hits bear a star; i = inactive; x = no result shown. Unless noted, no stated cut-off is given here; in the data, active means inhibition above about 9.5%; inactive means the rest.
SMILES,Tn6 DDE FP,DNA FID counter,Tn7 DDE FP,PLCb3 inh,PLC-gamma1 inh,PLCg1 ctr,PLCbeta3 conf
COc1ccccc1C(=O)Nc1ccnn1C1CCN(Cc2ccccc2OCCO)CC1,4.7,2.8,2.4,-4.9,-2.1,x,x
COc1ccc(CNCC(O)(c2ccc(Cl)cc2)c2ccc(Cl)cc2)cc1OC,-4.7,9.5,-6.4,5.7,9.8*,-1.8,2.8
CNC(=O)CN1C(=O)CSc2ncccc21,2.4,0.5,1.0,14.1*,3.7,1.7,1.8
NC(=O)NCc1ccc(Cl)cc1,-3.7,0.2,-7.1,1.9,12.5*,-4.4,-7.3
O=C(O)COc1ccc(/C=C/c2ccc3cccc([N+](=O)[O-])c3n2)cc1,-5.8,-26.9,4.6,-3.1,-0.4,x,x
CCOc1ccc(-n2c(SCC(=O)Nc3ccc(Oc4ccccc4)cc3)nnc2-c2ccncc2)cc1,1.5,x,1.3,-0.5,-1.0,x,x
CCS(=O)(=O)N1CCC(C(=O)NCCCN2CCC(Cc3ccccc3)CC2)CC1,-4.4,18.6,7.4,1.5,11.0*,-2.1,-1.6
CCn1cc(C(=O)N2CCc3ccccc32)c(=O)c2cc(S(=O)(=O)N3CCOCC3)ccc21,3.0,-19.6,-6.4,1.4,-2.2,x,x
Cc1nc([N+](=O)[O-])cn1CCCCN1C(=O)c2ccccc2C1=O,3.0,-0.4,0.2,1.1,10.5*,-0.2,-2.1
CCC(CC)C(=O)NCc1ccc2c(c1)cc(C)n2C,14.9,-21.1,5.1,-21.1,-16.6,x,x
O=C(C[C@@H]1C/C=C\CCC(=O)OC[C@@H]2CCCN2C1=O)N[C@@H](CO)Cc1ccccc1,-0.7,x,4.2,11.9*,12.6*,6.1,1.0
N#Cc1cccnc1N1CCN(C(=O)c2ccco2)CC1,0.7,-1.2,0.7,-71.7,-45.7,x,x
O=C(/C=C/c1ccco1)NC(=S)Nc1ccc(C(=O)O)cc1,-3.9,-5.5,-3.0,-10.6,25.6*,16.9*,-6.7
CCOc1ccccc1NC(=O)C1CCCN1C(=O)c1cccs1 (configuration not stated),7.0,x,1.4,-1.7,10.2*,-6.7,-1.6
Cc1cccc(NC(=O)Cn2c(=O)n(CCc3c[nH]c4ccccc34)c(=O)c3cccnc32)c1,-5.5,-7.9,-7.2,4.8,11.1*,-0.3,0.9
CN(C(=O)c1ccccc1)C1c2c(ccc3ccccc23)OCC1CO (configuration not stated),-7.1,0.1,-1.1,4.5,10.4*,8.4,11.5*
C=CCn1c(N2CCCC2)nc2c1c(=O)n(C)c(=O)n2C,-1.1,-11.9,0.9,-0.8,9.7*,2.9,1.7
CCN1CCN(CC(=O)NC2CCCC2)C(=O)C1=O,-2.9,2.7,-2.9,6.8,13.1*,-4.1,-4.0
O=C(Nc1ccccc1)Nc1ccc(F)c([N+](=O)[O-])c1,-6.6,10.2,5.9,3.6,5.6,x,x
O=C(CSc1nnnn1C1CCCCC1)N1CCN(C(=O)c2ccco2)CC1,-0.6,-28.7,2.9,-4.0,11.6*,-5.5,0.3
O=C(Cc1ccc(NC(=O)C2CCCN(C(=O)C3CCCC3)C2)cc1)Nc1ccc(C(=O)N2CCOCC2)cc1 (configuration not stated),7.0,x,-10.1,5.4,4.1,x,x
CCN(CC)CCOC(=O)C(Cc1ccco1)Cc1cccc2ccccc12 (configuration not stated),-9.7,x,-13.2,2.6,4.2,x,x
CCSc1nnc(NC(=O)Cn2cnc3ccccc3c2=O)s1,7.8,-0.2,0.6,-4.2,0.3,x,x
O=C(NC1CCCCC1)C1c2ccccc2C(=O)N1Cc1ccc2c(c1)OCO2 (configuration not stated),9.4,-19.1,6.0,-1.2,0.8,x,x
CC(C)(C)C(=O)NC(=S)NCCc1ccccc1,2.1,-5.2,6.0,-1.9,1.8,x,x
SMILES,Tn6 DDE FP,DNA FID counter,Tn7 DDE FP,PLCb3 inh,PLC-gamma1 inh,PLCg1 ctr,PLCbeta3 conf
Fc1ccc(-c2cc(-c3cccs3)cc(-c3ccccc3)n2)cc1,0.5,0.3,-0.9,-3.0,13.9*,5.4,-0.4
CC(c1nnc(SCC(=O)N2CCc3ccccc32)n1-c1ccc(Cl)cc1)N(C)C (configuration not stated),0.1,-8.1,4.6,1.4,4.3,x,x
O=C(N[C@@H](Cc1ccccc1)C(=O)NC1CC1)c1ccc(Cl)cc1,-9.3,-8.1,-5.4,-3.1,10.5*,0.5,1.2
C[C@@H]1NC(=O)[C@H](CC(N)=O)NC(=O)c2cc([N+](=O)[O-])cc(I)c2OCC[C@@H](C(=O)NC(CC(=O)O)C(N)=O)NC1=O (some centres not stated),0.7,-24.2,-4.0,-0.2,1.6,x,x
COc1cc(OC)c(S(=O)(=O)Nc2ccccc2NC(=O)CN2CCOCC2)cc1NC(C)=O,14.3,9.5,-2.2,2.1,14.6*,-5.8,-3.9
Cc1ccc(CN2CCC[C@]3(N[C@H](c4ccc(C)cc4)[C@@H]4C(=O)N(Cc5ccccc5)C(=O)[C@@H]43)C2=O)cc1,-4.2,x,-0.3,7.5,9.9*,-2.4,0.6
O=C(Nc1scc(-c2cccs2)c1C(=O)O)c1cccs1,-1.2,5.4,-2.2,-123.8,-85.0,x,x
Cc1cc(OCCCC(=O)NCCc2ccccn2)ccc1Cl,-5.5,-22.7,-1.3,-6.1,9.5*,-1.8,-1.7
COC(=O)N[C@H](C(=O)N[C@@H](Cc1ccccc1)[C@@H](O)CN(Cc1ccc(-c2ccccn2)cc1)NC(=O)[C@@H](NC(=O)OC)C(C)(C)C)C(C)(C)C,-2.7,x,1.4,11.0*,15.2*,-5.9,-4.8
CN1CCN(CCCCOc2ccc(Br)cc2)CC1,-1.0,20.5,4.1,-3.4,1.6,x,x
O=C(COc1ccccc1[N+](=O)[O-])NCc1cccnc1,3.4,4.3,-2.1,1.5,0.2,x,x
N#Cc1cccc(NC(=O)COC(=O)C2CCC2)c1,-0.6,x,-5.8,-2.0,-1.0,x,x
CC12c3ccccc3C(c3ccccc31)C1C(=O)N(c3cccnc3)C(=O)C12 (configuration not stated),4.8,-31.0,-2.2,9.7,11.8*,-4.1,-2.9
COc1ccc(N=Cc2c(O)[nH]c3ccccc23)cc1,-1.6,-9.4,-0.7,1.1,-0.7,x,x
Cc1sc2ccccc2c1CNC[C@H]1O[C@@H](n2ccc(N)nc2=O)[C@H](O)[C@@H]1O,-2.3,x,4.4,1.1,4.5,x,x
O=S(=O)(c1ccccc1)N(CC(F)(F)F)c1ccc(C(O)(C(F)(F)F)C(F)(F)F)cc1,-6.8,x,-10.5,3.9,11.8*,-11.2,-7.2
CCOCCCNC(=O)CN1CCN(S(=O)(=O)c2ccc3c(c2)CCC3)CC1,-5.6,x,-3.1,-9.9,9.6*,-5.8,-4.0
CCn1cnc2sc(C(=O)O)c(C)c2c1=O,-1.0,3.3,-0.6,-0.6,-1.3,x,x
C=CCNC(=O)C(C(=O)OCC)C1CCCCC1 (configuration not stated),2.0,0.7,2.2,13.6*,10.2*,-2.0,-7.9
CC(=O)Nc1ccc(S(=O)(=O)N/N=C/c2ccc(C)s2)cc1,-1.7,-3.3,7.3,12.3*,3.6,-4.2,0.9
COC(=O)c1ccc(/C=N/N2CCN(Cc3ccccc3Cl)CC2)cc1,2.7,-2.7,-4.8,-3.2,-0.6,x,x
